Experimental data: ChEMBL document CHEMBL4406918, “Inhibitory Effects of Multivalent Polypeptides on the Proliferation and Metastasis of Breast Cancer Cells” (ACS Med Chem Lett, 2019)
Active and inactive are the calls of the source. The rule behind the calls is not given here.

Legend:
4T1 [1] = experiment: Induction of apoptosis in mouse 4T1 cells assessed as early apoptotic cells at 10^-3 mM incubated for 24 hrs by Annexin V-FITC/PI based FACS analysis (reference value: 0.76%); assay type: functional
4T1 [2] = experiment: Induction of apoptosis in mouse 4T1 cells assessed as necrotic cells at 10^-3 mM incubated for 24 hrs by Annexin V-FITC/PI based FACS analysis (reference value: 0.47%); assay type: functional
4T1 [3] = experiment: Inhibition of metastasis in mouse 4T1 cells assessed as formation of pseudopods at 10^-5 mM incubated for 24 hrs by SEM analysis; assay type: functional, cell-based
Method in brief: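 4T1 cells treated 24 h, then imaged by scanning electron microscopy for pseudopod formation. Dendrimers were tested at 0.2 mM and the reference at 10–5 mM.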

Erythrocyte = experiment: Hemolytic activity in BALB/c mouse RBC at 3.2 mM incubated for 2 hrs by UV-Vis spectrophotometric analysis; assay type: ADME, cell-based; conditions: 3200 µM
Method in brief: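 Hemolysis assay on red blood cells with dendrimers up to 3.2 mM. Result is expressed as hemolysis rate, with under 5% taken as acceptable.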

4T1 [4] = experiment: Antiinvasive activity in mouse 4T1 cells assessed as cell invasion rate at 10^-5 mM incubated for 24 hrs by crystal violet staining based matrigel invasion assay relative to control; conditions: 4T1, 24 h
4T1 [5] = experiment: Induction of cell cycle arrest in mouse 4T1 cells assessed as accumulation at G0/G1 phase at 10^-3 mM incubated for 24 hrs by PI staining based flow cytometric analysis (reference value: 37.78%); assay type: functional
4T1 [6] = experiment: Inhibition of cell migration in mouse 4T1 cells assessed as wound closure rate at 10^-5 mM measured up to 36 hrs by inverted optical microscopic method based wound healing assay (reference value: 82%); assay type: functional; parameters: scale not given: the % may be the effect or the level left; conditions: at 10 nM
4T1 [7] = experiment: Antitumour activity against mouse 4T1 cells xenografted in BALB/c mouse assessed as increase in cytotoxic tumor cell death at 10 mg/kg administered intratumorally and measured after 24 days by H and E staining based inverted optical microscopic method; assay type: functional, organism-based
Method in brief: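 BALB/c mice bearing subcutaneous 4T1 tumours received 6 doses at 10 mg/kg body weight, matched for YSL monomer molar amount, with saline as control. Tumour sections were stained for H&E, CD31, Ki-67 and TUNEL. n = 5.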

4T1 [8] = experiment: Induction of cell cycle arrest in mouse 4T1 cells assessed as accumulation at S phase at 10^-3 mM incubated for 24 hrs by PI staining based flow cytometric analysis (Rvb =42.35%); assay type: functional; conditions: at 0.001 mM
4T1 [9] = experiment: Inhibition of metastasis in mouse 4T1 cells assessed as disruption in F-actin arrangement at 10^-5 mM incubated for 24 hrs by Hoechst 33342 staining based confocal laser scanning microscopic method; assay type: functional, cell-based
Method in brief: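 After 24 h treatment, 4T1 cells were stained with Alexa Fluor 488 phalloidin for F-actin and Hoechst 33342 for nuclei, then imaged by fluorescence microscopy to assess cytoskeleton and cell morphology.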

4T1 [10] = experiment: Inhibition of cell migration in mouse 4T1 cells assessed as migration frequency at 10^-5 mM incubated for 24 hrs by crystal violet staining based transwell assay relative to control; assay type: functional; parameters: scale not given: the % may be the effect or the level left
Method in brief: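 Transwell migration assay on 4T1 cells after 24 h treatment. Rate was quantified from cell numbers on the underside of the porous membrane. Mean ± SD, n = 3.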

4T1 [11] = experiment: Antiproliferative activity against mouse 4T1 cells incubated for 24 hrs by MTT assay; assay type: functional, cell-based; conditions: 4T1, 24 h
Method in brief: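 MTT viability assay on 4T1 cells after 24 h treatment. Concentrations included 0.1 mM and 0.2 mM, and IC50 was taken from the viability curve. Mean ± SD, n = 6.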

4T1 [12] = experiment: Induction of cell cycle arrest in mouse 4T1 cells assessed as accumulation at G2/M phase at 10^-3 mM incubated for 24 hrs by PI staining based flow cytometric analysis (reference value: 19.82%); assay type: functional
4T1 [13] = experiment: Induction of cell death in mouse 4T1 cells incubated for 24 hrs by PI staining based inverted microscopic method; assay type: functional
Method in brief: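 Live–dead staining of 4T1 cells after 24 h exposure to 0.4 mM, read by PI staining. A 0.8 mM level was also examined.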

4T1 [14] = experiment: Induction of apoptosis in mouse 4T1 cells assessed as late apoptotic cells at 10^-3 mM incubated for 24 hrs by Annexin V-FITC/PI based FACS analysis (reference value: 6.62%); assay type: functional
4T1 [15] = experiment: Induction of apoptosis in mouse 4T1 cells assessed as viable cells at 10^-3 mM incubated for 24 hrs by Annexin V-FITC/PI based FACS analysis (reference value: 92.2%); assay type: functional; conditions: 4T1, 24 h, read-out: Activity

`CC(=O)O[C@H]1C(=O)[C@@]2(C)[C@H]([C@H](OC(=O)c3ccccc3)[C@]3(O)C[C@H](OC(=O)[C@H](O)[C@@H](NC(=O)c4ccccc4)c4ccccc4)C(C)=C1C3(C)C)[C@]1(OC(C)=O)CO[C@@H]1C[C@@H]2O` [PACLITAXEL] was tested. Which Activity (4T1 [1]) did it give?
Its Activity is 0.77%.

And the Activity (4T1 [2])?
The Activity was 0.62%.

And the inhibition (4T1 [3])?
The inhibition was “inactive”.

And the Activity (Erythrocyte)?
The Activity was “Non-Toxic”.

What about the invasion rate at 0.01 µM (4T1 [4]) of the same molecule?
Its invasion rate at 0.01 µM is 34%.

What about the Activity (4T1 [5]) of the same molecule?
Its Activity is 42.35%.

And the Activity (4T1 [6])?
Its Activity is 43%.

And the Activity (4T1 [7])?
The Activity was “Active”.

What about the Activity (4T1 [8]) of the same molecule?
Its Activity is 44.64%.

And the inhibition (4T1 [9])?
Its inhibition is “Active”.

And the Activity (4T1 [10])?
Its Activity is 30%.

What about the IC50 (4T1 [11]) of the same molecule?
Its IC50 is 1000 nM.

What about the Activity (4T1 [12]) of the same molecule?
The Activity was 13.02%.

And the Activity (4T1 [13])?
The Activity was “Dose-dependent effect”.

What about the Activity (4T1 [14]) of the same molecule?
Its Activity is 36.9%.

And the viability at 1 µM (4T1 [15])?
The viability at 1 µM was 61.7%.
